M1 ag = human M1 muscarinic receptor agonism; P11229; CHO-K1 hM1, Fluo-8 calcium fluorescence, agonist mode; 0% DMSO, 100% acetylcholine EC100; activation, % at 3 µM; 0.33% of 360,000 active; AID 588814;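 active means activation above the run's mean compound activation plus 3 SD, cut at about 16% in these data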;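 further: peak over basal fluorescence ratio within a 140 s kinetic read after compound addition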
Target sequence (P11229 whole entry, looked up): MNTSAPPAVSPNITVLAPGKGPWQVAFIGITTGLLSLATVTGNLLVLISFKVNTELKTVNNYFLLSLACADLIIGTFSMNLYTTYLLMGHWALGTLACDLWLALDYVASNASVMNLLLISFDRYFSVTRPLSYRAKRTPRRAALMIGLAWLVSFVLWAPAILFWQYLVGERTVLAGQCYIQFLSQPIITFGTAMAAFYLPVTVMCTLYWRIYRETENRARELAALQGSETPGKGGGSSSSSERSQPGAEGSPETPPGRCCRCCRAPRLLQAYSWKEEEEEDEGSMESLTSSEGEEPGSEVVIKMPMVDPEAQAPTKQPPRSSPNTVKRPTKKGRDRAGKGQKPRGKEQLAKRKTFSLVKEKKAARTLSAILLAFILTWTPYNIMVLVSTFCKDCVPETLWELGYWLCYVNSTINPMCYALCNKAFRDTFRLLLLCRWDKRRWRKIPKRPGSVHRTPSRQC
CHRM1 antagonist = antagonists of human M1 muscarinic receptor | P11229 | CHO-K1 hM1, Fluo-8 calcium fluorescence, ACh EC80 antagonist | inhibition, % at 3 µM | 1.3% of 360,000 active;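 active means percent inhibition above its own plate's cutoff, namely the mean of that plate's compound wells plus 3 SD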;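 further: peak over basal fluorescence ratio during 140 s after agonist addition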
M1 PAM = human CHRM1 positive allosteric modulation; P11229; CHO-K1 hM1, Fluo-8 calcium fluorescence, ACh EC20; 0% = ACh EC20, 100% = maximal ACh; activation, % at 3 µM; 0.088% of 360,000 active; AID 588819; in the data active means activation above about 19%, passing the limit was not always enough
TAAR1 antagonist = human TAAR1 antagonism. Q96RJ0. CHO RD-HGA16 TAAR1, Fluo-8 calcium fluorescence, antagonist. inhibition, % at 3 µM. 1.5% of 360,000 active;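 active means inhibition above a per-plate cutoff, the mean inhibition of test compounds on that plate plus 3 SD, cut at about 49% in these data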
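Test system: hTAAR1-expressing CHO RD-HGA16 cells, Gα16-coupled; Probe or stimulus: EC80 β-phenethylamine stimulus; Compound dosing: single nominal final test compound concentration of 3 µM; Timing: 140 s kinetic read after compound, 140 s after agonist; Signal: Fluo-8 calcium-sensitive fluorescence; Measure: % inhibition of agonist calcium response; Controls: DMSO and EC80 PEA controls.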
m5-HT2A agonist = mouse HTR2A agonism via beta-arrestin recruitment | 0.66% of 360,000 active | CHO-K1 mHTR2A beta-arrestin complementation, luminescence; percent of 30 µM serotonin response | P35363 | activation, % at 7.6 µM;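 active means activation above a run cutoff, the mean activation of all tested compounds plus 3 SD, cut at about 14% in these data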
TAAR1 agonist = human TAAR1 agonism | Q96RJ0 | CHO RD-HGA16 TAAR1, Fluo-8 calcium fluorescence; vehicle wells 0%, saturating PEA agonist 100% | activation, % at 3 µM | 0.99% of 360,000 active | AID 624467;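 active means activation above the mean activation of all test compounds in the run plus 3 SD, cut at about 38% in these data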
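System: CHO-derived RD-HGA16 cells with stable Gα16 and human TAAR1. Times: 17-24 h plating, Fluo-8 75 min 37 °C, 30 min RT. Measured by: calcium-sensitive Fluo-8 signal, excitation 470-495, emission 515-575 nm. Read-out basis: % activation relative to PEA EC100 response. Control set: DMSO and PEA EC100. Repeats: no replicates (n 1).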
Large screens that a line does not name were inactive. The list is not random: actives were taken first. Their share in the collection is about 3.9%.

CN(C(=O)c1cccc(NC(=O)Cc2cccc(NC(=O)C3CCN(C(=O)c4ccccc4)CC3)c2)c1)C1CC1	none
CS(=O)(=O)N1CCC(Oc2ccccc2C(=O)NC(C2CC2)C2CC2)CC1	none
C=CCOc1c(Br)cc(CNCCCN2CCOCC2)cc1OC	none
CCOc1cccc(OCCOCCN(C)Cc2ccccc2)c1	CHRM1 antagonist 31
Cc1cccnc1C(NC(=O)C1CCN(Cc2ccc3ccccc3n2)CC1)c1ccc(Cl)cc1 (stereo not drawn)	CHRM1 antagonist 31
CC(C)Oc1ccc(CNS(=O)(=O)c2csc(C(N)=O)c2)cc1	none
O=C(NCCN1CCOCC1)c1ccc2c(c1)N(Cc1cccc(F)c1)C(=O)c1ccccc1S2	none
c1cc2c(cc1C1CCCN1)OCCCO2 (stereo not drawn)	CHRM1 antagonist 28
CCn1c(=O)c(C(=O)CN2c3ccccc3CC2C)c(N)n(Cc2ccccc2)c1=O (stereo not drawn)	none
COc1ccc(CNC(=O)C[C@H]2C[C@H](C(=O)N3CCCCC3)[C@@]3(C)c4[nH]c5cc(CCC(=O)N(C)C)ccc5c4CCN3C2=O)cc1OC	none
Cc1cc(OCc2nc(-c3ccncc3)no2)cc(C)c1Cl	none
COCc1[nH]nc2c1C(c1ccc(C)cc1)NC2=O (stereo not drawn)	none (no result: M1 ag, CHRM1 antagonist, M1 PAM, m5-HT2A agonist)
Cc1cccc2sc(N3CCN(C(=O)C4COc5ccccc5O4)CC3)nc12 (stereo not drawn)	TAAR1 agonist 49.9
CC(=O)Nc1ccc(Nc2ncnc3c2cnn3-c2ccccc2)cc1	TAAR1 agonist 37.6
CCCCCCNc1c([N+](=O)[O-])c(=O)sc2ccccc12	CHRM1 antagonist 42.1
CC1Cc2nc(SCC(=O)N3CCN(c4ccccc4)CC3)n(CCc3ccccc3)c(=O)c2S1 (stereo not drawn)	TAAR1 antagonist 52
Cc1cccc(N2CC(O)(c3cccs3)[N+]3=C2CCCC3)c1C (stereo not drawn)	CHRM1 antagonist 37.0
CC1CCN(C(=O)C(=O)Nc2sc3c(c2C(N)=O)CC(C)(C)OC3)CC1	none
O=C(NC1CC2CCC(C1)N2C(=O)NCc1ccccc1)C1CC1 (stereo not drawn)	CHRM1 antagonist 37.1
COc1ccc2c(c1)C(=O)N1[C@H]3c4cc(C)ccc4OC[C@@H]3[C@H](c3ccccc3)[C@]1(C)C(=O)N2	CHRM1 antagonist 60.1
CC1(C)C[C@@H]1C(=O)N/C(=C\CCCCSC[C@H](N)C(=O)O)C(=O)O	none
C=CCc1cccc(CNc2cnc3ccccc3c2)c1O	CHRM1 antagonist 40.4
Cc1csc2ncnc(N3CCN(S(=O)(=O)c4cccc(C(F)(F)F)c4)CC3)c12	CHRM1 antagonist 47
COc1cc(NC(=O)c2cc3ccccc3cc2O)c(OC)cc1Cl	TAAR1 antagonist 49, m5-HT2A agonist 21
Cc1ccc(S(=O)(=O)N2CCCCC2)cc1NCC(=O)Nc1ccc(Br)cc1F	TAAR1 antagonist 57
CN(C)CCN(Cc1ccc(Cl)cc1)c1ccccn1	none
COC(=O)C1(C)COP(=O)(Nc2ccc(OC)cc2)OC1 (stereo not drawn)	none
CNC(=O)c1ccsc1NC(=O)c1ccc2c(c1)CCCC2	TAAR1 antagonist 51.4
COc1ccccc1NC(=O)CCn1c(=S)oc2ccccc21	none
CC(=O)c1ccc(OC(C)C)c(CSC(=N)N)c1	none
CCOC(=O)C1CCN(c2c(Nc3ccc(C)c(C)c3)c(=O)c2=O)CC1	none
Cn1c(=O)c2c(ncn2CC(=O)Nc2nc(-c3ccccc3Cl)cs2)n(C)c1=O	TAAR1 agonist 38.9
CC(NC(=S)Nc1cccc(C(F)(F)F)c1)C(C)(C)C (stereo not drawn)	CHRM1 antagonist 46
Nc1c2c(nc3sc4c(c13)CCCCC4)CCCCC2	CHRM1 antagonist 50.6
Cc1ccc(NC(=O)CCC(=O)N2CCC(C)CC2)c([N+](=O)[O-])c1	none
Cc1ccccc1NC(=O)C[n+]1cc(-c2ccccc2)n2c1CCC2	CHRM1 antagonist 50
CN(CC(=O)Nc1ccccc1Cl)C(=O)CSc1nnc(N)s1	none
CC(C)(C)Cc1c(-c2ccc(Cl)cc2)nc2ccc(Br)cn12	none
CC1=C(C(=O)N(C(C)C)C(C)C)CC(CC(=O)NCCc2ccccn2)C(=O)N1Cc1ccc(F)cc1 (stereo not drawn)	TAAR1 agonist 37.8
Cc1cc(C)nc(NS(=O)(=O)c2ccc(NC(=O)CCC(=O)O)cc2)n1	none
COc1cc(C(=O)Oc2cccc(/C=N/NC(=O)c3cc(C)[nH]n3)c2)cc(OC)c1OC	TAAR1 antagonist 56.3
Cc1ccc(C(=O)NCC(=O)OCC(=O)c2ccc(Br)s2)cc1	none
O=C(COC(=O)c1cccc(NC(=O)c2ccco2)c1)c1ccc(Br)cc1	TAAR1 antagonist 61.7
CCOc1ccccc1-n1nnnc1SCc1nc2ccccc2s1	TAAR1 antagonist 53
CCn1c(=O)c(C(=O)CN2CCCc3ccccc32)c(N)n(Cc2ccccc2)c1=O	CHRM1 antagonist 22
CCn1cc(C(=O)N(C)CC(OC)OC)c(=O)c2cc(S(=O)(=O)N3CCOCC3)ccc21	none
NC(Cc1ccccc1)c1csc(Nc2ccc(C(=O)c3ccccc3)cc2)n1 (stereo not drawn)	TAAR1 agonist 54
O=C(Nc1cccc2ccccc12)c1cn(-c2ccccc2)nc1-c1cccs1	m5-HT2A agonist 17 (no result: TAAR1 antagonist, TAAR1 agonist)
CC1(OC(=O)C2CCCC2)C(=O)C=C2C=C(c3ccsc3)N(CC3CC3)C=C2C1=O (stereo not drawn)	CHRM1 antagonist 67
CCCCCOC(=O)CSc1n[nH]c(=O)[nH]c1=O	none
CC1CCCN(CCCNC(=O)c2ccc(CS(=O)(=O)Cc3cccc(Cl)c3)o2)C1 (stereo not drawn)	none
CCC(c1nnnn1C1CCCC1)N1CCN(C/C=C/c2ccccc2)CC1 (stereo not drawn)	none
COc1cccc(CN(C)C(=O)c2cccc(S(=O)(=O)N3CCN(c4ccccc4)CC3)c2)c1OC	none
O=C(/C=C/c1cccc(Cl)c1)NCc1ccccc1	CHRM1 antagonist 41
CN1C(=O)c2cccc3c(Cl)ccc(c23)C1=O	none
Cc1nn(C(=O)c2nn(C)cc2[N+](=O)[O-])c(C)c1Br	m5-HT2A agonist 29.9
Cc1cc(NC(=O)CS(=O)(=O)c2cn(Cc3ccccc3Cl)c3ccccc23)no1	none
Cc1nc(SCC(=O)Nc2nccs2)c(C#N)c(C)c1C	none
CC1=NCCN1CCNC(=O)Nc1ccc(C(C)(C)C)cc1	none
CCc1cccc2c(C(=O)COC(=O)C3=NNC(=O)CC3)c[nH]c12	none

Screening results deposited in PubChem BioAssay by The Scripps Research Institute Molecular Screening Center.
